Results from ChEMBL document CHEMBL4346654 (Eur J Med Chem, 2019).
≈ marks a conversion by molar mass, not a printed value.

Legend:
Cytochrome P450 3A4 [1] = target: T1, Cytochrome P450 3A4 (Homo sapiens, UniProt P08684); experiment: Inhibition of CYP3A4 (unknown origin); format: ADME
Rattus norvegicus [2] = experiment: Ratio of test compound plasma clearance to telithromycin plasma clearance in Sprague-Dawley rat at 20 mg/kg, po after 0.25 to 24 hrs by LC-MS/MS analysis; format: ADME, organism-based; details: in vivo
Streptococcus pneumoniae [3] = experiment: Bactericidal activity against Streptococcus pneumoniae 07P390 expressing constitutive ermB gene pretreated followed by subculture in absence of compound measured after 24 hrs; format: functional
In short: (§1)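 Isolates were identified by 16S rDNA sequencing. MIC was determined by CLSI-recommended two-fold broth dilution. For MBC, samples from 1–8 fold MIC were transferred to culture medium and subcultured for 24 h without antibiotic.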

Streptococcus pyogenes [4] = experiment: Selectivity ratio of MBC to MIC for MLS-resistant Streptococcus pyogenes 01-968 expressing inducible ermB gene; format: functional
In short: (§2)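 MBC/MIC ratio. MIC was measured by CLSI standard two-fold broth dilution. MBC was measured by transferring samples at 1–8 fold MIC to culture medium and subculturing for 24 h without antibiotic. Isolates were identified by 16S rDNA sequencing.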

Haemophilus influenzae [5] = experiment: Bactericidal activity against azithromycin-susceptible Haemophilus influenzae ATCC 49247 pretreated followed by subculture in absence of compound measured after 24 hrs; format: functional; in short: as §1
[6] = MRT in Sprague-Dawley rat at 20 mg/kg, po after 0.25 to 24 hrs by LC-MS/MS analysis; format: ADME, organism-based; details: in vivo
In short: (§3)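 Male SD rats were given a single 20 mg/Kg oral dose. Blood was sampled at 0.25, 0.5, 1, 2, 4, 6, 8 and 24 h and centrifuged at 2500 g for 5 min at 4 °C. Drug levels were quantified by LC-MS/MS. t1/2, Cmax, Tmax, CL, MRT and AUC were calculated from the concentration–time data.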

Moraxella catarrhalis [7] = experiment: Antibacterial activity against erythromycin-susceptible Moraxella catarrhalis 13L332 assessed as reduction in microbial growth by CLSI based two-fold broth dilution method; format: functional
Streptococcus pyogenes [8] = experiment: Bactericidal activity against MLS-resistant Streptococcus pyogenes 01-968 expressing inducible ermB gene pretreated followed by subculture in absence of compound measured after 24 hrs; format: functional
In short: (§4)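 MBC assay. Following MIC determination by CLSI standard two-fold broth dilution, samples at 1–8 fold MIC were transferred to fresh culture medium. They were subcultured for 24 h without antibiotic. Isolates were identified by 16S rDNA sequencing. S. aureus ATCC 29213 was used as a control strain.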

[9] = AUCinfinity in Sprague-Dawley rat at 20 mg/kg, po after 0.25 to 24 hrs by LC-MS/MS analysis; format: ADME, organism-based; design: dose 20 mg/kg, time infinity, route oral; details: in vivo; in short: as §3
[10] = Half life in Sprague-Dawley rat at 20 mg/kg, po after 0.25 to 24 hrs by LC-MS/MS analysis; format: ADME, organism-based; details: in vivo; in short: as §3
Streptococcus pneumoniae [11] = experiment: Selectivity ratio of MBC to MIC for penicillin-susceptible Streptococcus pneumoniae PU 09 expressing mef gene; format: functional; in short: as §1
Rattus norvegicus [12] = experiment: Ratio of test compound half life to telithromycin half life in Sprague-Dawley rat at 20 mg/kg, po after 0.25 to 24 hrs by LC-MS/MS analysis; format: ADME, organism-based; details: in vivo
[13] = Tmax in Sprague-Dawley rat at 20 mg/kg, po after 0.25 to 24 hrs by LC-MS/MS analysis; format: ADME, organism-based; details: in vivo; in short: as §3
Cytochrome P450 3A4 [14] = target: T1, Cytochrome P450 3A4; experiment: Inhibition of CYP3A4 in human liver microsomes assessed as reduction in metabolite formation using midazolam as substrate incubated for 10 mins in presence of NADPH by HPLC based mass spectrometric method; format: ADME
In short: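 Human liver microsome CYP3A4 with midazolam substrate in 0.1 M potassium phosphate buffer was prewarmed at 37 °C for 5 min. Compound and 25 mM NADPH solution (stock) were added, then incubated at 37 °C for 10 min. Ketoconazole served as the positive inhibitor. Metabolite was measured by UPLC–triple quadrupole MS as the metabolite/internal standard peak area ratio, and IC50 was derived by curve fitting.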

Moraxella catarrhalis [15] = experiment: Bactericidal activity against erythromycin-susceptible Moraxella catarrhalis 13L332 pretreated followed by subculture in absence of compound measured after 24 hrs; format: functional; in short: as §1
Staphylococcus aureus [16] = experiment: Bactericidal activity against MLS/methicillin-resistant Staphylococcus aureus PU 32 expressing inducible ermA gene pretreated followed by subculture in absence of compound measured after 24 hrs; format: functional; in short: as §4
Streptococcus pyogenes [17] = experiment: Antibacterial activity against MLS-resistant Streptococcus pyogenes 01-968 expressing inducible ermB gene assessed as reduction in microbial growth by CLSI based two-fold broth dilution method; format: functional
Streptococcus pneumoniae [18] = experiment: Bactericidal activity against erythromycin-susceptible Streptococcus pneumoniae ATCC49619 pretreated followed by subculture in absence of compound measured after 24 hrs; format: functional; in short: as §1
[19] = Ratio of test compound MRT to telithromycin MRT in Sprague-Dawley rat at 20 mg/kg, po after 0.25 to 24 hrs by LC-MS/MS analysis; format: ADME, organism-based; details: in vivo
Staphylococcus aureus [20] = experiment: Bactericidal activity against MLS-resistant Staphylococcus aureus PU 20 expressing constitutive ermC gene pretreated followed by subculture in absence of compound measured after 24 hrs; format: functional; in short: as §4
[21] = Cmax in Sprague-Dawley rat at 20 mg/kg, po after 0.25 to 24 hrs by LC-MS/MS analysis; format: ADME, organism-based; design: dose 20 mg/kg, route oral; details: in vivo; in short: as §3
Streptococcus pyogenes [22] = experiment: Selectivity ratio of MBC to MIC for MLS-resistant Streptococcus pyogenes 12-206 expressing constitutive ermA gene; format: functional; in short: as §2
Streptococcus pneumoniae [23] = experiment: Antibacterial activity against Streptococcus pneumoniae 07P390 expressing constitutive ermB gene assessed as reduction in microbial growth by CLSI based two-fold broth dilution method; format: functional
Haemophilus influenzae [24] = experiment: Selectivity ratio of MBC to MIC for azithromycin-susceptible Haemophilus influenzae ATCC 49247; format: functional; in short: as §1
Staphylococcus aureus [25] = experiment: Selectivity ratio of MBC to MIC for MLS/methicillin-resistant Staphylococcus aureus PU 32 expressing inducible ermA gene; format: functional; in short: as §2
Staphylococcus aureus [26] = experiment: Antibacterial activity against MLS-resistant Staphylococcus aureus PU 20 expressing constitutive ermC gene assessed as reduction in microbial growth by CLSI based two-fold broth dilution method; format: functional
Streptococcus pyogenes [27] = experiment: Bactericidal activity against Streptococcus pyogenes 12-207 expressing mef gene pretreated followed by subculture in absence of compound measured after 24 hrs; format: functional; in short: as §1
Streptococcus pyogenes [28] = experiment: Antibacterial activity against MLS-resistant Streptococcus pyogenes 12-206 expressing constitutive ermA gene assessed as reduction in microbial growth by CLSI based two-fold broth dilution method; format: functional
Streptococcus pneumoniae [29] = experiment: Antibacterial activity against erythromycin-susceptible Streptococcus pneumoniae ATCC49619 assessed as reduction in microbial growth by CLSI based two-fold broth dilution method; format: functional
Moraxella catarrhalis [30] = experiment: Selectivity ratio of MBC to MIC for erythromycin-susceptible Moraxella catarrhalis 13L332; format: functional; in short: as §1
Streptococcus pneumoniae [31] = experiment: Antibacterial activity against penicillin-susceptible Streptococcus pneumoniae PU 09 expressing mef gene assessed as reduction in microbial growth by CLSI based two-fold broth dilution method; format: functional
Streptococcus pyogenes [32] = experiment: Antibacterial activity against Streptococcus pyogenes 12-207 expressing mef gene assessed as reduction in microbial growth by CLSI based two-fold broth dilution method; format: functional
Streptococcus pneumoniae [33] = experiment: Bactericidal activity against penicillin-susceptible Streptococcus pneumoniae PU 09 expressing mef gene pretreated followed by subculture in absence of compound measured after 24 hrs; format: functional; in short: as §1
Haemophilus influenzae [34] = experiment: Antibacterial activity against azithromycin-susceptible Haemophilus influenzae ATCC 49247 assessed as reduction in microbial growth by CLSI based two-fold broth dilution method; format: functional
Streptococcus pyogenes [35] = experiment: Bactericidal activity against MLS-resistant Streptococcus pyogenes 12-206 expressing constitutive ermA gene pretreated followed by subculture in absence of compound measured after 24 hrs; format: functional; in short: as §4
Rattus norvegicus [36] = experiment: Ratio of test compound AUC to telithromycin AUC in Sprague-Dawley rat at 20 mg/kg, po after 0.25 to 24 hrs by LC-MS/MS analysis; format: ADME, organism-based; details: in vivo
[37] = AUC (0 to t) in Sprague-Dawley rat at 20 mg/kg, po after 0.25 to 24 hrs by LC-MS/MS analysis; format: ADME, organism-based; design: time upper 24 hr, dose 20 mg/kg, time lower 0.25 hr, route oral; details: in vivo; in short: as §3
Streptococcus pyogenes [38] = experiment: Selectivity ratio of MBC to MIC for Streptococcus pyogenes 12-207 expressing mef gene; format: functional; in short: as §1
Streptococcus pneumoniae [39] = experiment: Selectivity ratio of MBC to MIC for Streptococcus pneumoniae 07P390 expressing constitutive ermB gene; format: functional; in short: as §1
Staphylococcus aureus [40] = experiment: Antibacterial activity against MLS-resistant Staphylococcus aureus PU 32 expressing inducible ermA gene assessed as reduction in microbial growth by CLSI based two-fold broth dilution method; format: functional
[41] = Systemic plasma clearance in Sprague-Dawley rat at 20 mg/kg, po after 0.25 to 24 hrs by LC-MS/MS analysis; format: ADME, organism-based; in short: as §3

T1 sequence (P08684 whole entry): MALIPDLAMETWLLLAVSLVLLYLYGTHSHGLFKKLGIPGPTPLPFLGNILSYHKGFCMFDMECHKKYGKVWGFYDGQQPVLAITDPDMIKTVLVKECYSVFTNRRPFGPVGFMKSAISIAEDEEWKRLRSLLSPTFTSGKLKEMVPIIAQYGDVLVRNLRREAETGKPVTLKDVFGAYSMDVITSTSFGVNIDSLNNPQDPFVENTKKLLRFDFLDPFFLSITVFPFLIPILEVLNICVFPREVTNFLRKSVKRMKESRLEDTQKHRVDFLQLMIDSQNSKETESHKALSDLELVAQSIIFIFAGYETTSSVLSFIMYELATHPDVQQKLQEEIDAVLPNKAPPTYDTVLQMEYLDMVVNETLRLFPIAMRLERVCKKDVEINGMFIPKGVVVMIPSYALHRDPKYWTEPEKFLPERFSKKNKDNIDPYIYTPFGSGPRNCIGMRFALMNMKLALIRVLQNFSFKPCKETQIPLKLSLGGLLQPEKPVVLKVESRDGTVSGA

Compound | MBC (Streptococcus pneumoniae [3]) [µg/mL] | Selectivity ratio (Streptococcus pyogenes [4]) | MBC (Haemophilus influenzae [5]) [µg/mL] | MRT [6] [h] | MIC (Moraxella catarrhalis [7]) [µg/mL] | MBC (Streptococcus pyogenes [8]) [µg/mL] | half-life [10] [h] | Selectivity ratio (Streptococcus pneumoniae [11]) | Ratio (Rattus norvegicus [12]) | Tmax [13] [h] | IC50 (Cytochrome P450 3A4 [14]) [µM] | MBC (Moraxella catarrhalis [15]) [µg/mL] | MBC (Staphylococcus aureus [16]) [µg/mL] | MIC (Streptococcus pyogenes [17]) [µg/mL] | MBC (Streptococcus pneumoniae [18]) [µg/mL] | Ratio [19] | MBC (Staphylococcus aureus [20]) [µg/mL] | Cmax [21] [ng/mL] | Selectivity ratio (Streptococcus pyogenes [22]) | MIC (Streptococcus pneumoniae [23]) [µg/mL] | also measured
CC[C@H]1OC(=O)[C@H](C)C(=O)[C@H](C)[C@@H](O[C@@H]2O[C@H](C)C[C@H](N(C)C)[C@H]2O)[C@](C)(OCC=Cc2cnc3ccccc3c2)C[C@@H](C)C(=O)[C@H](C)[C@H]2NC(=O)O[C@@]21C [CETHROMYCIN] |  |  |  |  |  |  |  |  |  |  |  |  |  |  |  |  |  |  |  |  | IC50 (Cytochrome P450 3A4 [1]): 2.7 µM
CC[C@H]1OC(=O)[C@@](C)(F)C(=O)[C@H](C)[C@@H](O[C@@H]2O[C@H](C)C[C@H](N(C)C)[C@H]2O)[C@](C)(OC)C[C@@H](C)/C(=N\OC/C=C/c2ccc3c(c2)c(=O)c(C(N)=O)cn3CC)[C@H](C)[C@H]2OC(=O)O[C@@]21C | > 0.5 | >8 | 256 (≈ 284 µM) | 7.42 | 4 | > 0.016 | 3.03 | 1 | 2.5 to 3.6 | 7 | 5.14 | > 32 | > 4 | ≤ 0.002 | ≤ 0.008 | 2.3 to 2.6 | > 256 | 124 | >8 | 0.062 | Ratio (Rattus norvegicus [2]): 1.5; AUC [9]: 1538 ng·h/mL; Selectivity ratio (Haemophilus influenzae [24]): 8; Selectivity ratio (Staphylococcus aureus [25]): >8; MIC (Staphylococcus aureus [26]): 128 µg/mL; MBC (Streptococcus pyogenes [27]): 0.5 µg/mL (≈ 0.555 µM); MIC (Streptococcus pyogenes [28]): 0.5 µg/mL; MIC (Streptococcus pneumoniae [29]): ≤ 0.008 µg/mL; Selectivity ratio (Moraxella catarrhalis [30]): >8; MIC (Streptococcus pneumoniae [31]): 0.25 µg/mL; MIC (Streptococcus pyogenes [32]): 0.062 µg/mL; MBC (Streptococcus pneumoniae [33]): 0.25 µg/mL (≈ 0.277 µM); MIC (Haemophilus influenzae [34]): 32 µg/mL; MBC (Streptococcus pyogenes [35]): > 4 µg/mL; Ratio AUC (Rattus norvegicus [36]): 1.6; AUC(0-t) [37]: 1460 ng·h/mL; Selectivity ratio (Streptococcus pyogenes [38]): 8; Selectivity ratio (Streptococcus pneumoniae [39]): >8; MIC (Staphylococcus aureus [40]): 0.5 µg/mL
CC[C@H]1OC(=O)[C@@](C)(F)C(=O)[C@H](C)[C@@H](O[C@@H]2O[C@H](C)C[C@H](N(C)C)[C@H]2O)[C@](C)(OC)C[C@@H](C)/C(=N\OCC#Cc2ccc3c(c2)c(=O)c(C(N)=O)cn3CC)[C@H](C)[C@H]2OC(=O)O[C@@]21C | > 1 | >8 | 32 (≈ 35.6 µM) | 8.53 | 4 | > 0.016 | 3.2 | 2 | 2.5 to 3.6 | 7 | 7.32 | 32 (≈ 35.6 µM) | 8 (≈ 8.9 µM) | ≤ 0.002 | ≤ 0.008 | 2.3 to 2.6 | > 256 | 43.5 | >8 | 0.125 | AUC(0-inf) ([9]; Sprague-Dawley): 281 ng·h/mL; CL/F [41]: 1190 mL/min/kg; Selectivity ratio (Haemophilus influenzae [24]): 2; Selectivity ratio (Staphylococcus aureus [25]): 8; MIC (Staphylococcus aureus [26]): 128 µg/mL; MBC (Streptococcus pyogenes [27]): 0.5 µg/mL (≈ 0.556 µM); MIC (Streptococcus pyogenes [28]): 0.125 µg/mL; MIC (Streptococcus pneumoniae [29]): ≤ 0.008 µg/mL; Selectivity ratio (Moraxella catarrhalis [30]): 8; MIC (Streptococcus pneumoniae [31]): 0.25 µg/mL; MIC (Streptococcus pyogenes [32]): 0.125 µg/mL; MBC (Streptococcus pneumoniae [33]): 0.5 µg/mL (≈ 0.556 µM); MIC (Haemophilus influenzae [34]): 16 µg/mL; MBC (Streptococcus pyogenes [35]): > 1 µg/mL; AUC(0-t) [37]: 228 ng·h/mL; Selectivity ratio (Streptococcus pyogenes [38]): 4; Selectivity ratio (Streptococcus pneumoniae [39]): >8; MIC (Staphylococcus aureus [40]): 1 µg/mL
